Sampled rows, rich in hits. Any-hit rate of the full collection: about 5.4%.
Mdm2 MdmX PPI: inhibitors of human Mdm2-MdmX association, primary screen, cell-based, luminescence, split luciferase, SaOS-2, uHTS | SaOS-2 split-luciferase Mdm2/MdmX complementation | inhibition, % at 8 µM | 330,000 tested, 3% active;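 active = inhibition of at least 50% at 8 µM in the primary screen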
Target sequence (O15151 whole entry, looked up): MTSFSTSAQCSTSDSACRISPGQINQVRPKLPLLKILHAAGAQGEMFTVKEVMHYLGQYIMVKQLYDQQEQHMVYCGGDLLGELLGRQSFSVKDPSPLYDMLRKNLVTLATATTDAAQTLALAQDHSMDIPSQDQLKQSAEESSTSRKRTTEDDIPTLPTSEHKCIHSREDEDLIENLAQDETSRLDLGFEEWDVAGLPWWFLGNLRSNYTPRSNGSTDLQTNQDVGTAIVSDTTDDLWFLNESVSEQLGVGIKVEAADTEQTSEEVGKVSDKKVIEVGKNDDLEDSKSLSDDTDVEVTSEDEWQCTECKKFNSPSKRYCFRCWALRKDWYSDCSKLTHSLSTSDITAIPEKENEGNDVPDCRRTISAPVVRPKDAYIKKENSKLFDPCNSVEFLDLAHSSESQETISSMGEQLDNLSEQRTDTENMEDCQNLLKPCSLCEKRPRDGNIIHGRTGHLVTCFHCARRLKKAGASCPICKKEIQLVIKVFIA
Target sequence (Q00987 whole entry, looked up): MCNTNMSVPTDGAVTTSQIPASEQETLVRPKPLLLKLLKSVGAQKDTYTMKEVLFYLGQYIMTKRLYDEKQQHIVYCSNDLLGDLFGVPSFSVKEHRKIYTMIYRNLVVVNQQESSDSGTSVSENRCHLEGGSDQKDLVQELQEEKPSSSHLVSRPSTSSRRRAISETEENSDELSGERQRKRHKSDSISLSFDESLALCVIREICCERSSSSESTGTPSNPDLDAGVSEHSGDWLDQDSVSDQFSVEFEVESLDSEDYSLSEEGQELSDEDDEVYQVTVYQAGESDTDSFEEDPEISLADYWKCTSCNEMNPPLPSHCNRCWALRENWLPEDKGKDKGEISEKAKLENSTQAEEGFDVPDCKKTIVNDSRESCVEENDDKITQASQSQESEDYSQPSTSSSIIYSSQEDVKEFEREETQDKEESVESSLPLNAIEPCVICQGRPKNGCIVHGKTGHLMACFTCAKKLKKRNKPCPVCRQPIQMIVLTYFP
T cruzi inh: inhibitors of intracellular T. cruzi growth, primary screen, luminescence, NIH3T3 host cells | T. cruzi beta-gal in NIH3T3, 90 h | inhibition, % (test concentration not listed) | 300,000 tested, 1.4% active;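 active = mean inhibition across valid replicates above about 55%, limit read from the data; inconclusive = mean below that limit but half or more replicates reach it; inactive = mean below it, under half of replicates reach it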;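 note: signal also drops with host cell toxicity which is not excluded here; 0% = plate median of DMSO wells and 100% = zero luminescence signal; higher percent means less beta-gal luminescence so fewer parasites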
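Assay system: NIH/3T3 fibroblasts plus reporter T. cruzi. Amount: NIH/3T3 cells, 5,000 per well. Buffer or medium: DMEM, 2% fetal bovine serum. Doses: compound pinned at 50 nL/well, DMSO. Schedule: ≥90 h infection period, 3 h prior cell attachment. Signal: luminescent β-galactosidase signal after 60 min lysis. Read-out: parasite load inhibition, %.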
CSC inhib: cancer stem cell viability inhibitors, primary screen, luminescence; inhibition, % at 7.5 µM; cancer stem cell-like cells viability; AID 2717, 2010; 300,000 tested, 1.1% active; in the data active = inhibition above about 75%; inconclusive = no clear call, values can overlap the other calls; tested in HMLE shEcad cells
SKKanGAS inh: S. pyogenes SKKanGAS growth inhibitors in kanamycin, primary screen, streptokinase expression inhibitor project, SKKanGAS strain, BacTiter-Glo luminescence. 6 h. inhibition, % at 7.5 µM. 300,000 tested, 1.3% active. AID 1662, 2009;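 active = mean replicate score, as percent of positive control median, at least 50; inconclusive = mean below 50 but one replicate at or above 50; inactive = mean and every replicate below 50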;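 note: strain carries kanamycin resistance gene driven by streptokinase promoter and grows in 40 µg/ml kanamycin; loss of luminescence reflects streptokinase promoter inhibition or plain growth inhibition; 0% = median of DMSO wells and 100% = positive control at its reference dose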
aSyn 5UTR inh: MLPCN primary screen, SNCA 5' untranslated region; 300,000 tested, 0.82% active; AID 1813, 2009; alpha-synuclein 5'UTR reporter, inhibitor activity; inhibition, % (tested at 7.5 µM); in the data active = inhibition above about 60%; inconclusive = no clear call, values can overlap the other calls;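 note: H4 neuroglioblastoma cells stably carrying SNCA 5'UTR luciferase fusion; 0% = DMSO wells and 100% = positive control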
Mdm2 MdmX conf: Mdm2-MdmX complex disruptors, retested hits, confirmation, luminescence, single concentration. 10,000 tested, 55% active. inhibition, % at 8 µM. Mdm2-MdmX binding, luminescent assay. shares compounds with Mdm2 MdmX PPI. AID 489028, 2010; in the data active = inhibition above about 40%
Full FLuc ctr: full-length luciferase signal inhibition, confirmation, counter-screen for Mdm2/MdmX interaction inhibitor project, cell-based, single concentration, SaOS-2; shares compounds with Mdm2 MdmX PPI; SaOS-2 full-length luciferase counterscreen, luminescence; inhibition, % at 8 µM; 6,200 tested, 77% active;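 active = mean inhibition at 8 µM reaching about 37%, which flags the compound as non-specific, limit read from the data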;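 note: p53-null SaOS-2 cells with luciferase driven by a doxycycline-inducible promoter; compound on cells about two nights before reading with doxycycline added after day one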
Numbers without * were called inactive; u = inconclusive; x = no result given.

SMILES | Mdm2 MdmX PPI | T cruzi inh | CSC inhib | SKKanGAS inh | aSyn 5UTR inh | Mdm2 MdmX conf | Full FLuc ctr
CC(C)(C)OC(=O)[C@H](Cc1ccccc1)NC(=O)c1[nH]cnc1C(=O)Nc1cccc(Cl)c1 | 70* | 40 | 97* | 72* | 14 | 23 | x
O=C(CSc1nnc(CNC(=O)c2ccco2)o1)Nc1ccccc1F | 4 | 5 | -2 | -1 | -17 | x | x
Cc1noc2ncnc(N3CCCC3)c12 | 5 | 3 | 9 | -3 | 0 | x | x
C[C@H](CO)N1C[C@H](C)[C@@H](CN(C)C(=O)Nc2ccc3c(c2)OCO3)Oc2c(NC(=O)Nc3ccc(C(F)(F)F)cc3)cccc2C1=O | 80* | x | 39 | x | x | 69* | 68*
CSc1ncccc1C(=O)N1CCN(S(=O)(=O)c2cc(C)ccc2C)CC1 | 18 | 16 | 0 | -1 | 15 | x | x
CCOc1ccc(S(=O)(=O)N2CCN(C(=O)c3cc([N+](=O)[O-])ccc3N3CCOCC3)CC2)cc1 | 60* | x | x | x | x | 28 | x
COCCN(C(=O)COC(=O)/C=C/c1ccc2ccccc2n1)c1c(N)n(Cc2ccccc2)c(=O)[nH]c1=O | 54* | 4 | 33 | -7 | -26 | 39 | x
O=[N+]([O-])c1ccc(-c2ccc(/C=N/Nc3nc(NCc4ccccc4)nc(N4CCOCC4)n3)o2)cc1 | 100* | 27 | 14 | 33 | -4 | 90* | 54*
O=C(CC1SC(N2CCOCC2)=NC1=O)Nc1cccc(C(F)(F)F)c1 (stereo unspecified) | 10 | x | -14 | x | x | x | x
CCc1ccccc1NC(=O)CCc1c(C)nn(-c2ccc(N3CCOCC3)nn2)c1C | -12 | 6 | -6 | -10 | 4 | x | x
O=C(CCl)N(CCCNC(=O)C(F)(F)F)c1ccc([N+](=O)[O-])cc1 | 93* | -12 | 17 | 0 | -12 | 72* | 38*
CC(C)(C)c1cc(C(F)(F)F)n2ncc(-c3ccccc3)c2n1 | 13 | -6 | 28 | 5 | 18 | x | x
C=C(C)COc1ccc(-c2[nH]ncc2-c2ccc(OC)cc2)c(O)c1 | 63* | 7 | u | 75* | 7 | 65* | 29
COC(=O)c1ccc(/C=C2\Oc3ccccc3NC2=O)cc1 | 3 | -17 | 10 | 7 | -110 | x | x
COc1cccc(N2CCN(c3ncnc4c3[nH]c3ccccc34)CC2C)c1 (stereo unspecified) | 100* | u | 8 | 26 | -73 | 98* | 3
CCn1c(=O)c(C(=O)Nc2ccc(C)cc2)c(O)c2ccccc21 | -13 | 20 | -6 | -3 | -31 | x | x
COc1cc(/C=C(/C(=O)c2cccs2)c2nc3ccccc3[nH]2)cc(OC)c1O | 91* | 52 | 77* | 2 | -224 | 91* | 62*
C/C(=C\c1ccc(F)cc1)C(=O)c1c(C)cc(C)[nH]c1=O | 38 | -2 | x | -6 | 0 | x | x
Cc1oc2cc3oc(=O)c(CCC(=O)NCc4ccccn4)c(C)c3cc2c1C | -3 | 6 | 6 | -5 | 4 | x | x
C=CCn1c(O)c(C2=c3ccccc3=NC2=O)sc1=Nc1ccc(O)cc1 | 78* | 48 | 95* | 41 | -4 | 1 | x
Cc1nn(CC(C)C(=O)N2CCN(S(=O)(=O)c3ccc(Cl)cc3)CC2)c(C)c1C (stereo unspecified) | -1 | 8 | 9 | 2 | -7 | x | x
COc1nc(-c2ccc(Cl)cc2)ccc1-c1noc(-c2ccco2)n1 | 54* | -9 | -10 | -7 | -13 | -9 | x
COc1ccc(Nc2nc(-c3sc(C)nc3C)cs2)cc1 | 50* | -17 | 64 | -13 | 39 | 45* | 61*
COc1ccccc1NC1=C(N2CCCCC2)C(=O)c2ccccc2C1=O | 74* | 62* | 144* | 1 | 51 | 46* | 4
c1ccc(CN2CCC(Nc3nc(-c4cccs4)nc4ccccc34)CC2)cc1 | 93* | 50 | 109* | -5 | 62* | 34 | 74*
SMILES | Mdm2 MdmX PPI | T cruzi inh | CSC inhib | SKKanGAS inh | aSyn 5UTR inh | Mdm2 MdmX conf | Full FLuc ctr
CCN1CCN(Cc2ccc(NC(=O)c3cc(NC(=O)C(=O)c4c[nH]c5ccccc45)cc(OC)c3)cc2C(F)(F)F)CC1 | 99* | u | -2 | 99* | 117* | 20 | x
Brc1csc(/C=N/Nc2nc3ccccc3s2)c1 | -226 | 9 | 2 | 15 | -275 | x | x
Cc1ccc(C2C(C(=O)c3cccs3)=C(O)C(=O)N2c2nnc(C)s2)cc1 (stereo unspecified) | 3 | -12 | -8 | 9 | -18 | x | x
Cc1cc(C)n2nc(-c3ccccc3)c(-c3ccccc3)c2n1 | -15 | 13 | 7 | 16 | 13 | x | x
O=C(Nc1nc(-c2ccccn2)cs1)c1cc2ccccc2o1 | 52* | 77* | 47 | 104* | -61 | 55* | 53*
COc1ccc(CCC(=O)O)c(O)c1 | -3 | -13 | -6 | 3 | -13 | x | x
CCN1CCN(Cc2ccc(NC(=O)c3ccc(C)c(NC(=O)c4ccc5n[nH]nc5c4)c3)cc2C(F)(F)F)CC1 | 46 | -19 | x | 2 | 5 | x | x
Cc1cc(C)c(C#N)c(N2CCN(Cc3ccccc3)CC2)n1 | -4 | 11 | x | -16 | 27 | x | x
Cc1ccc(C(C)C)cc1OCC(=O)Nc1nnc(C2CC2)s1 | 88* | x | x | x | x | 65* | 33
COc1ccccc1C(=O)Nc1c(C(=O)N(CCN(C)C)Cc2ccco2)oc2ccccc12 | 62* | 40 | 7 | 10 | -4 | 27 | x
COc1cccc(CNCCSc2nnnn2C)c1OC | -4 | -13 | -12 | -2 | 0 | x | x
NS(=O)(=O)c1ccc(CNC(=O)c2ccc3c(=O)n4c(nc3c2)CCC4)cc1 | 17 | 4 | -10 | -3 | 6 | x | x
CC(NC(=O)Nc1nnc(C(F)(F)F)s1)(C(F)(F)F)C(F)(F)F | 95* | 45 | 2 | 84* | 47 | 59* | 33
Cn1c(=O)c(Nc2ccc(Cl)cc2)c2c3c(cccc31)C(=O)c1ccccc1-2 | 51* | 41 | 38 | 24 | 25 | 15 | x
COc1ccc(N/C=C/C(=O)c2cc(OC)c(OC)c(OC)c2)cc1 | 68* | -53 | 68 | -1 | u | 60* | 57*
CN(CC(=O)Nc1ccccc1Br)C(=O)CN1CCN(c2ccccc2Cl)CC1 | -29 | x | x | x | x | x | x
O=CN1CCCN(Cc2nc(Cc3ccccc3F)no2)CC1 | 1 | -2 | -1 | -5 | -4 | x | x
COc1ccc(CCNC(=S)Nc2cccc3ccccc23)cc1 | 64* | 7 | 15 | 4 | -29 | 33 | x
CCOc1cc(-c2cc(-c3ccccc3)nc(N)c2C#N)ccc1O | 76* | 41 | x | -6 | 23 | 61* | 95*
COC(=O)[C@@]1(Cc2ccccc2)[C@H]2C(=O)N(Cc3ccccc3)C(=O)[C@H]2[C@H]2CN=C(SCC(=O)c3ccccc3)N21 | 54* | x | x | x | x | 55* | 50*
CSCCC(NS(=O)(=O)c1c(Cl)cccc1Cl)C(=O)O (stereo unspecified) | -9 | -16 | -3 | -1 | 6 | x | x

Source: PubChem
